HCV NS3 hel inh = blocks Hepatitis C virus NS3 helicase unwinding. NS3 helicase DNA unwinding, Cy5 molecular beacon fluorescence. inhibition, % at 10.9 µM. 290,000 tested, 0.56% active;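 active means inhibition above the mean of all tested compounds plus 3 SD, set per campaign, cut at about 35% in these data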;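 further: 0% = DMSO wells and 100% = thioflavine S control wells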
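test system = hepatitis C virus NS3 helicase domain fragment enzyme | reagent = annealed dual-labelled DNA beacon duplex, ATP-started | times = 1 h at 25 °C | detection = Cy5 fluorescence, 0 and 60 min reads | read-out basis = percent inhibition from t60/t0 fluorescence ratio | control set = DMSO and thioflavine S | replication = one well per compound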
EBNA-1 inhibitor = blocks EBNA-1 binding to DNA; EBNA-1 DNA binding, fluorescence polarization; inhibition, % at 14.8 µM; 300,000 tested, 0.34% active; in the data active means inhibition above about 28%
ZTA DNA inh = ZTA (EBV) inhibition in EBNA-1 counter-screen; ZTA-DNA binding, fluorescence polarization; inhibition, % at 11 µM; 320,000 tested, 0.15% active; in the data active means inhibition above about 33%
core dimer inh = blocks dimerization of HCV core protein; inhibition, % at 5 µM; 300,000 tested, 0.33% active; AID 1899; TR-FRET GST/Flag-core106 dimerization, 1536-well;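 active means inhibition above the mean of all tested compounds plus 3 SD, set per screening campaign, cut at about 45% in these data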
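Material: GST/Flag-tagged HCV core106 proteins. Incubation: 4 h, 22.5 °C incubation. Read-out basis: inhibition (%) from 671 over 617 nm ratio. Measured by: TR-FRET, excitation 340 nm, emission 617 and 671 nm.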
MEX-5 binding = C. elegans MEX-5 TCR-2 RNA binding activity; Q9XUB2; MEX-5/FITC-TCR2 RNA binding, fluorescence polarization; active compounds read low; activity score (negative = inhibition of binding), % at 10 µM; 300,000 tested, 0.38% active; AID 1832;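 active means inhibition past about -25% in most replicates, and total fluorescence under double the plate's negative control median, limit read from the data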;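 further: 0% = DMSO and -100% = 5 µM competing unlabeled TCR2 RNA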
Target sequence (Q9XUB2 whole entry, looked up): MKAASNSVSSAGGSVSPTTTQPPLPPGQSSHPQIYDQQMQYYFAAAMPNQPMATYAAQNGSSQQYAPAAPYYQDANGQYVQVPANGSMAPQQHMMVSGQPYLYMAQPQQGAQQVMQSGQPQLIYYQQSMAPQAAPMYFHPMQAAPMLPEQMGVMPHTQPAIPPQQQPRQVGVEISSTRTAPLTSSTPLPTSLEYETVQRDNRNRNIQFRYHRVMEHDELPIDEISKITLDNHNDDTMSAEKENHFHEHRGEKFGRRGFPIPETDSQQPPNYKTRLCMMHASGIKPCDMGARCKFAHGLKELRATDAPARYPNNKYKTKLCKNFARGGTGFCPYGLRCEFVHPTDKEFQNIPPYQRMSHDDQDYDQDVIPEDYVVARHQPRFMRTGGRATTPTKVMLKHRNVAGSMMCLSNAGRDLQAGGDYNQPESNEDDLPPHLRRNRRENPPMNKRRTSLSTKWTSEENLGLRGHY
EBV gp42 block = inhibitors of Epstein-Barr virus glycoprotein 42; inhibition, % (tested at 21.74 µM); 220,000 tested, 0.42% active; Fluorescence polarization binding assay, mP read-out; AID 1085; in the data active means inhibition above about 50%
Target sequence (Q1HVG2 whole entry, looked up): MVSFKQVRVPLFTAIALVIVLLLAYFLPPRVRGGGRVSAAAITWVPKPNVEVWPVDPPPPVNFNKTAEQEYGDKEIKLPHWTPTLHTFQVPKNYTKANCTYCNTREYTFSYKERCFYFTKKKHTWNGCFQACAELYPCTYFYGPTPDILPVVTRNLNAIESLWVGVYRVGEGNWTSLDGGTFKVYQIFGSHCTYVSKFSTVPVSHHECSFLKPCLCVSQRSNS
EBNA-1 inh conf = EBNA-1 (EBV) inhibition, confirmation | shares compounds with EBNA-1 inhibitor | Recombinant EBNA-1 DBD, Cy5-DNA fluorescence polarization | inhibition, % at 14.8 µM | 830 tested, 35% active | AID 2292;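 active means mean inhibition across replicates above a set limit taken from the earlier primary screen, cut at about 28% in these data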;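 further: plate controls were EBNA-1 protein with DMSO for no effect and wells lacking EBNA-1 for full effect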
ZTA DNA inh trip = blocks Epstein-Barr virus ZTA in triplicate, EBNA-1 counter-screen. shares compounds with EBNA-1 inhibitor. Zta-ZRE DNA binding, Cy5 fluorescence polarization. inhibition, % at 11.1 µM. 830 tested, under 10 active. AID 2328;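 active means mean inhibition over triplicates above a set limit taken from the primary EBNA-1 screen, cut at about 37% in these data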;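 further: purified full length Zta protein with Cy5 labeled ZRE DNA probe; 0% = Zta with DMSO and 100% = wells lacking Zta protein; inhibitors lower polarization by freeing the labeled DNA probe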
The depositor's hits bear a star; . = no result given. Compounds with a hit are over-represented: about 1.7% of the library has one in this group of screens.

SMILES	HCV NS3 hel inh	EBNA-1 inhibitor	ZTA DNA inh	core dimer inh	MEX-5 binding	EBV gp42 block	EBNA-1 inh conf	ZTA DNA inh trip
CCC(C)NC(=O)c1ccc([N+](=O)[O-])c(Cl)c1 (stereo unspecified)	0.2	27.5*	-5.9	3.8	0.6	-17.9	-4.5	-2.9
NS(=O)(=O)c1ccc(CCNC(=S)Nc2ccccc2)cc1	-1.8	-8.1	12.1	-2.8	-5.6	-4.5	.	.
Cc1noc(C)c1S(=O)(=O)N(Cc1ccccc1)C(C)C	6.9	-9.0	3.8	2.7	-0.4	2.9	.	.
Cn1cnnc1SCCNS(=O)(=O)c1cccc([N+](=O)[O-])c1	1.7	-5.9	-1.4	-1.0	3.5	.	.	.
COc1ccc(CNS(=O)(=O)NCc2ccc(C)cc2)cc1	-11.4	55.6*	7.5	5.3	5.4	-19.1	11.5	-11.9
O=C(CSc1ccc(-c2ccccc2)nn1)c1ccccc1	-8.6	39.6*	-4.9	-6.2	0.3	5.2	-12.0	-4.8
O=C(COC(=O)c1ccccc1O)Nc1cccc2ccccc12	.	.	7.3	.	.	.	.	.
O=C(CC(Sc1n[nH]c(-c2ccccc2)n1)c1ccccc1)NCc1ccccc1 (stereo unspecified)	-3.2	32.8*	2.0	-4.3	-3.0	9.9	9.8	8.6
Cc1cc(C(=O)CSc2nnnn2-c2ccccc2)c(C)n1CC1CCCO1 (stereo unspecified)	8.2	151.3*	-0.3	9.2	-1.7	-10.3	92.8*	2.3
Cc1cc(N/N=C/c2c(O)ccc3ccccc23)nc(-c2ccccc2O)n1	-3.9	49.0*	12.1	13.3	0.7	-22.5	20.5	1.2
COC(=O)C1=C(N)N(c2ccccc2C(F)(F)F)C2=C(C(=O)CCC2)C1c1ccc2c(c1)OCO2 (stereo unspecified)	-7.8	30.7*	0.2	11.0	-1.2	-12.4	-6.9	-3.0
COc1ccc(S(=O)(=O)NNC(=O)c2cc3c4ccccc4n(C)c3s2)cc1	-1.0	31.7*	-8.0	18.7	-1.9	-22.0	18.1	3.4
COc1ccc(S(=O)(=O)N2CCN(c3nn(C)c(=O)n(C)c3=O)CC2)cc1	.	.	-13.2	.	.	.	.	.
CC(=O)c1cc(C)ccc1OC(=O)c1cccc2nc(C)oc12	-10.1	81.2*	-1.3	3.6	0.1	-8.2	-3.9	-6.7
CC(=O)c1ccc(NC(=O)c2ccccc2-c2ccccc2C(=O)O)cc1	9.4	-11.4	0.8	-14.5	-1.0	.	.	.
O=C(CSc1ncccc1-c1nc2ccccc2[nH]1)N1CCc2ccccc21	4.0	32.3*	-7.2	-0.2	1.5	-10.7	9.2	4.4
Cc1ccc2nc3c(c(C(=O)OC4CCOC4=O)c2c1)CCCC3 (stereo unspecified)	8.8	29.5*	-0.5	-1.6	1.4	-4.6	6.3	5.5
Cc1ccccc1-n1nnnc1SCC(=O)NCC1(N2CCOCC2)CCCCC1	.	.	-2.4	.	.	.	.	.
O=C(CSc1nc2ccccc2c(=O)n1-c1ccccc1)N1CCc2ccccc21	0.6	41.3*	12.8	27.5	3.4	2.4	38.3*	0.4
CC(C)c1nc(CNC(=O)C2CCC(=O)N(CCc3ccc(Cl)cc3)C2)no1 (stereo unspecified)	2.8	7.2	8.6	0.3	-2.8	.	.	.
COc1ccccc1CNC(=O)C1CCN(C(=O)N(C)C)CC1	4.8	78.1*	31.1	-1.2	-0.9	-11.6	3.4	2.6
CC(=O)N1c2ccc(S(=O)(=O)NCC3CCC(C(=O)NC4CCCCC4)CC3)cc2CC1C (stereo unspecified)	3.6	41.3*	2.7	3.5	-1.2	.	-5.0	-6.0
CN=C1S/C(=C\c2ccc(N3CCOCC3)c(F)c2)C(=O)N1C	-1.9	-6.2	-12.2	-1.7	-12.7	32.4	.	.
COc1ccc(C(C(=O)NCCC(C)C)N(CCN2CCOCC2)C(=O)Cn2nnc3ccccc32)c(OC)c1 (stereo unspecified)	6.1	-11.6	-19.7	-3.8	-0.8	-13.9	.	.
CCC(=O)Nc1cccc(-c2cc3ccccc3oc2=O)c1	-17.4	8.7	-1.2	-2.0	-0.8	7.2	.	.
SMILES	HCV NS3 hel inh	EBNA-1 inhibitor	ZTA DNA inh	core dimer inh	MEX-5 binding	EBV gp42 block	EBNA-1 inh conf	ZTA DNA inh trip
Cc1cc(/C=C2\SC(=S)N(C)C2=O)c(C)n1-c1ccccc1O	.	34.7*	15.7	-13.4	-2.7	.	42.5*	-5.5
Cc1ccc(C)c(NC(=O)CN(C)C(=O)c2ccccc2OCc2c(C)noc2C)c1	.	.	15.3	.	.	.	.	.
CC1=CC(=C(C#N)C#N)C=C(C)N1CCN1CCN(C(=O)Nc2ccc(Cl)c(Cl)c2)CC1	-2.5	75.8*	12.5	4.5	0.9	-24.5	65.2*	4.0
CCN(CC)CCOC(=O)c1ccc(N/C=C(/C#N)c2nc(-c3ccc4c(c3)OCO4)cs2)cc1	-37.9	-14.5	16.2	3.1	2.8	-83.3	.	.
O=C(c1ccccc1Cl)c1c(O)c2ccccc2oc1=O	.	5.9	-11.0	-6.8	4.3	.	.	.
COc1ccccc1Nc1nnc(SCC(=O)NC(=O)Nc2ccc3c(c2)OCCO3)s1	8.9	36.3*	4.9	13.0	-2.9	-18.7	15.4	10.9
COc1cccc(-c2c(C(=O)N/N=C(\C)c3ccc(Cl)s3)nnn2-c2nonc2N)c1	24.2	35.3*	-5.7	13.5	-1.1	.	6.3	-7.4
Cc1cc(/C=C2\C(=N)N3C(SCc4ccccc4)=NSC3=NC2=O)c(C)n1Cc1ccccc1	7.8	0.7	0.9	4.5	3.6	-52.8	.	.
CCOc1ccc(NS(=O)(=O)c2c(C(=O)N3CCCCCC3)c(C)n(C)c2C)cc1	4.3	-1.1	-12.9	0.9	1.0	.	.	.
COc1ccc(OC)c(NC(=O)C2CCCN(S(=O)(=O)c3ccc(-n4cnnn4)cc3)C2)c1 (stereo unspecified)	-11.9	48.8*	-11.1	2.3	-0.2	.	41.0*	9.5
O=C(CCC(=O)Nc1ccc(Br)cc1)N/N=C/c1ccc(F)cc1	7.7	33.6*	13.4	1.3	-0.4	.	19.3	12.5
CCOc1ccc(/C=N/NC(=O)c2nnn(-c3nonc3N)c2-c2ccc(OCC)cc2)cc1	7.2	35.0*	-7.8	19.9	2.1	1.4	0.8	-0.9
COc1ccc(C(=O)Nc2ccnn2C2CCN(C(=O)c3cc(C)on3)CC2)cc1	-0.9	4.9	6.7	3.4	0.5	.	.	.
CCCCN(C(=O)c1ccc(OC)c([N+](=O)[O-])c1)c1c(N)n(CCC)c(=O)[nH]c1=O	8.0	0.0	-8.6	-16.8	0.6	.	.	.
COc1ccccc1NC(=O)c1c(N=Cc2c(O)ccc3ccccc23)cnn1C	-12.3	39.0*	8.1	-3.5	1.7	-29.0	8.7	1.6
Cc1cccc(C)c1NC(=O)C(NC(=O)CN1C(=O)c2ccccc2C1=O)c1ccccc1 (stereo unspecified)	-2.3	29.4*	-4.2	4.7	-1.6	-22.1	7.0	6.0

Source: PubChem
